Hits are enriched below; roughly 0.65% of the tested compounds scored in any of these assays.
TNAP act DEA: activators of human TNAP at intermediate phosphate acceptor; activation factor at 20 µM; 64,000 tested, under 10 active; purified TNAP, CDP-star luminescence, 100 mM DEA, 30 min; hits give high values; scale: 0 levamisole-inhibited, 1 vehicle-only enzyme;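 active = activation factor of at least 2 at 20 µM, relative to controls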
AP complement: orthogonal test for alternative complement pathway inhibitors; Human serum alternative complement pathway, LPS-coated ELISA, C3 deposition; tested in compound mixtures; inhibition, % at 5 µM; actives 0.08% (n = 62,000); AID 1235;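 active = inhibition above 30% in each of the two pooled mixtures holding the compound, so the lower value exceeds 30%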
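Test system: human serum complement alternative pathway, C3 deposition onto LPS / Medium: Mg2+-EGTA GVB++ buffer containing human serum at 1:15 dilution / Probe or stimulus: Plate-bound LPS / Times: 1 h at 37 °C / Signal: ELISA with HRP anti-human C3 antibody, TMB substrate, absorbance 450 nm / Measure: percent inhibition / Repeats: two pool placements per compound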
HePTP inh: blocks human HePTP tyrosine phosphatase. P35236. recombinant HePTP phosphatase activity, OD absorbance. inhibition, % at 20 µM. actives 0.64% (n = 110,000). AID 521; in the data active = inhibition above about 50%
Target sequence (P35236 whole entry, looked up): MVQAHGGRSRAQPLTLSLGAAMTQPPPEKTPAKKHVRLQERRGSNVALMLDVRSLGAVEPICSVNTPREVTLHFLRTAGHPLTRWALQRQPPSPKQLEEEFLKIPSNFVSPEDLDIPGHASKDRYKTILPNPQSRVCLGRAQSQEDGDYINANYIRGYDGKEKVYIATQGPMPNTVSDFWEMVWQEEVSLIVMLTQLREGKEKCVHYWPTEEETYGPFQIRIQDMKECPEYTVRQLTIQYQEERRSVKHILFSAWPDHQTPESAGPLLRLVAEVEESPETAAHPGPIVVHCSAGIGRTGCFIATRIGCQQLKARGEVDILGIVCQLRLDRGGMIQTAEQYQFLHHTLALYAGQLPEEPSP
Hits are given with their value; . = inactive; / = not tested or not shown.

SMILES | TNAP act DEA | AP complement | HePTP inh
CCOC(=O)c1ccc(N2NC(=O)/C(=C/c3cc(OC)c(O)c(OC)c3)C2=O)cc1 | / | / | 89
O=C1CC(N2CCN(c3ccc([N+](=O)[O-])cc3)CC2)C(=O)N1CCc1ccccc1 (centres undefined) | / | / | .
O=C1OC(/C=C/c2ccccc2)=NC/1=C/c1ccc(-c2ccc3c(c2)C(=O)NC3=O)o1 | / | / | 71
O=C(O)C1Nc2c(O)cccc2C2C=CCC12 (centres undefined) | . | . | /
CCOc1ccc(N2C(=O)NC(=O)/C(=C/c3ccc(-c4cccc(C(=O)O)c4)o3)C2=O)cc1 | / | / | .
O=C(O)COc1ccccc1/C=N/NC(=O)COc1c(Br)cc(Br)cc1Br | / | / | 65.6
CCOC(=O)c1ccc(N2NC(=O)/C(=C/c3ccc(OC)c(Br)c3)C2=O)cc1 | / | / | 55
O=C(CCN1C(=O)/C(=C\c2cccs2)SC1=S)Nc1cccc(C(=O)O)c1 | / | / | 93
O=C(CCN1C(=O)/C(=C/c2cccs2)SC1=S)Nc1cccc(F)c1 | / | / | .
Cc1cccc(C)c1NC(=O)C1COc2ccccc2O1 (centres undefined) | / | / | .
O=C(Cc1ccccc1)N/N=C/c1ccc2ccccc2c1 | / | / | .
O=[N+]([O-])c1ccc(OC/C=C2\Oc3c(Cl)cc(Cl)cc3C2N2CCOCC2)cc1 (centres undefined) | / | / | .
O=[N+]([O-])c1ccccc1N/C(=N/S(=O)(=O)c1ccc(Cl)cc1)c1ccccc1 | / | / | .
CC(=O)Nc1ccc2c(c1)C1C=CCC1C(c1ccccc1F)N2 (centres undefined) | / | / | .
O=C1NC(=O)C(=Cc2ccc(-c3cc(Cl)c([N+](=O)[O-])cc3Cl)o2)C(=O)N1 | / | / | .
CCCCC(=O)Nc1ccc(NC(=O)CCCC)nc1 | . | 68.8 | .
O=C(O)c1cc(-c2cccc(Cl)c2)nc2ccccc12 | / | / | 104.0
Clc1ccc(CN2CCN(/N=C/C=C\c3ccco3)CC2)cc1 | / | / | .
COc1ccc2c(c1)C1C=CCC1C(C(=O)O)N2 (centres undefined) | / | / | 102.4
O=c1[nH]c(SCc2ccccc2)nc2ccccc12 | / | / | .
Cc1ccc(-c2noc(-c3ccc(C)cc3)n2)cc1 | / | / | .
CCC(C)c1ccc(OCCOc2ccc(Br)cc2/C=N/n2cnnc2)cc1 (centres undefined) | / | / | .
COc1cc(S(=O)(=O)N2CCOCC2)ccc1NC(=O)c1cc2c(s1)CCC2 | . | . | .
O=C(Nc1ccc(-c2nc3ccccc3[nH]2)cc1)c1ccc(Cl)c(Cl)c1 | / | / | 101.4
COCCN1C(=O)/C(=C\c2ccc(-c3ccc(Br)cc3)o2)SC1=S | / | / | .
SMILES | TNAP act DEA | AP complement | HePTP inh
CCn1nc(C)c(Oc2ccccc2O)c1C | . | . | .
O=C(O)C1C2CCC(O2)C1C(=O)NCc1ccncc1 (centres undefined) | . | . | .
COc1cc(OC)c(OC)cc1/C=N/NC(=O)CCC1C(=O)NN=C1C (centres undefined) | / | / | .
CCOc1ccc(N2C(=O)NC(=O)/C(=C\c3cc(C)n(-c4cccnc4)c3C)C2=O)cc1 | / | / | .
CCn1nc(C)c(Cc2c(C)nn(CC)c2C)c1C | / | / | 104
O=C(CN1C(=O)/C(=C/c2ccccc2Cl)SC1=S)Nc1ccc(C(=O)O)cc1 | / | / | 96
Cc1cccc(C(=O)NC2CC(C)(C)NC(C)(C)C2)c1 | . | . | .
COc1cc(C(=O)Nc2cccc(-c3nc4ncccc4o3)c2C)cc(OC)c1OC | . | 31 | .
O=C1c2oc3ccc(F)cc3c(=O)c2C(c2cccc(O)c2)N1CCCN1CCOCC1 (centres undefined) | . | . | .
O=C(CN1C(=O)/C(=C/c2ccccc2Cl)SC1=S)Nc1cccc(C(=O)O)c1 | / | / | .
N#CCC(=O)N1CCN(C(c2ccccc2)c2ccccc2)CC1 | / | / | 103
CCC1=NN2C(=N)/C(=C/c3ccc(-c4ccc(F)cc4)o3)C(=O)N=C2S1 | / | / | .
O=C(NC(NC(=O)c1ccco1)c1ccc(Br)cc1)c1ccco1 | / | / | 104
COC(=O)c1sc2ccccc2c1N | . | . | .
COc1ccc(C=C2C(=O)N(C)C(=O)N(C)C2=O)cc1OC | / | / | .
Cc1ccc(S(=O)(=O)/N=C2/C=C(N3CCOCC3)C(=O)c3ccccc32)cc1 | / | / | .
CC1=NN(c2cccc(C(=O)O)c2)C(=O)/C1=C\c1ccc(-c2cc([N+](=O)[O-])ccc2C)o1 | / | / | 56
COc1cc(OC)cc(C(=O)Nc2cccc(-c3nc4ncccc4o3)c2C)c1 | / | / | .
CCOC(=O)c1ccc(N2NC(=O)/C(=C/c3cccc(I)c3)C2=O)cc1 | / | / | .
C=CCOc1cccc(C2c3c(oc4ccc(F)cc4c3=O)C(=O)N2CCCN2CCOCC2)c1 (centres undefined) | . | 33.8 | .
CCOC(=O)C1=C(N)OC2=C(C(=O)CCC2)C1c1ccc(C)cc1C (centres undefined) | / | / | .
Cn1cc(C(=O)N/N=C/c2cccc([N+](=O)[O-])c2)ccc1=O | / | / | .
O=C(COc1ccc(Cl)cc1Cl)Nc1ccc2c(c1)oc1ccccc12 | / | / | .
COc1cc(NC(=O)C(=O)NCc2ccco2)c(OC)cc1Cl | / | / | .
O=C(Nc1ccc(S(=O)(=O)Nc2nccs2)cc1)c1ccc(Cl)c(Cl)c1 | / | / | .
